Molecules are shown by their SMILES.

The series is described as follows: Toxicity liver stage against HepG2, at 10uM. It counts as cell-based. More on the design: test concentration 10 uM, cell line HepG2-A16-CD81EGFP. To be noted: human, HepG2-A16-CD81EGFP cells; read-out: INHIBITION
The gist of the method: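 Uninfected HepG2-A16-CD81EGFP cells, 3 × 10^3 per well, 1536-well, plated on prespotted compound at 10 μM final, parasite-free screening media added to match infected plates; puromycin 10 μM positive, DMSO 0.5% negative; run in parallel with 48 h PbLuc assay at 37 °C, 5% CO2; viability by CellTiter-Glo luminescence, normalized to controls.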
On to `CS(=O)(=O)N1CCC(CNC(=O)c2cnccn2)CC1`, for which the cytotoxicity at 10 µM worked out at 0.503%.
On to `Cc1ccc(NC(=O)c2cnc(N3CCN(C)CC3)nc2C)cc1C`, for which the cytotoxicity at 10 µM is -7.8%.
The result for `O=c1[nH]cc(Nc2ccccc2)c(=O)[nH]1` reads 15.6%.
The result for `CC1CCN(c2cc(NC(=O)C3CC3)ncn2)CC1` reads -8.67%.
The result for `COCCNC(=O)NCc1cc(-c2cccs2)n(C2CCCC2)n1` reads -10.5%; that for `c1cnc(NCc2n[nH]c3c2CCN(Cc2ccncc2)C3)nc1`, -3.83%; that for `Cc1cnc(N2CCC3(CC2)C(c2ccccc2)CC(=O)N3C)nc1` (stereo unspecified), -4.35%.
On to `CCN1C(=O)CCCC12CCCN(C(=O)c1ccoc1)C2` (stereo unspecified), for which the cytotoxicity at 10 µM was -5.83%.
The same measure for `CC(C)Nc1ncnc2c1CCNCC2`: -1.43%; for `CCS(=O)(=O)N1CCC2(CC(=O)N(c3cncnc3)C2)C1` (stereo unspecified): -0.298%; for `COC[C@H]1CNC(=O)[C@@H]2CCN(Cc3cccc(C)n3)CC[C@H]12`: 16.7%.
The result for `Cc1nnc(N2C[C@H](OCCCn3cccn3)[C@H]3OCCC[C@H]32)s1` reads 13.8%; that for `Cc1occc1C(=O)N1C[C@@H]2CCCO[C@@H]2[C@H](N(C)Cc2ccco2)C1`, 6.67%.
The same measure for `Cn1cc(C[C@H]2[C@@H](O)CCN2C(=O)C2CCC2)cn1`: -7.44%.
Turning to `CSc1nc2cc(C)n(CC(=O)NC(C)C)c2c(=O)n1CC(C)C`, the cytotoxicity at 10 µM was -4.1%.
The same measure for `Cc1cnc(N2C(=O)CSC2c2cccs2)s1` (stereo unspecified): 0.847%.
The same measure for `CN1CCCC1c1ccc(N2CCOCC2)cn1` (stereo unspecified): -2.21%; for `CC(=O)N1CCC(c2nccnc2-c2ccc(F)cc2)CC1`: -2.22%; for `CN1CCN(Cc2cscn2)CC(C(=O)N(C)C)C1` (stereo unspecified): -5.61%.
The same measure for `COc1ccc(Cc2cccc(C3CCN(C)CC3)n2)cc1`: 0.153%; for `CC(C)C(C(N)=O)c1cccc(Cl)c1` (stereo unspecified): 3.82%; for `c1ccc2c(c1)OCCC2NCc1ccc(N2CCOCC2)cc1` (stereo unspecified): -13.7%.
Consider `O=C(NCC(O)Cc1ccccc1)c1ccc2[nH]c(=O)[nH]c2c1` (stereo unspecified), for which the cytotoxicity at 10 µM amounted to 4.14%.
The result for `Cc1cc(C)nc(NC2CCN(CCOC(C)C)CC2)n1` reads -10.8%.
The same measure for `CCN1CCN2CCCN(S(=O)(=O)c3ccc(C)cc3C)C2C1=O` (stereo unspecified): 0.515%; for `N#CCCN(Cc1ccco1)C(=O)CCCNC(=O)c1ccccc1`: 8.15%.
As for `Cn1cc(N2CCCC(Nc3ccc4c(c3)CCCO4)C2=O)cn1` (stereo unspecified), the cytotoxicity at 10 µM was -6.79%.
The result for `COC(=O)CCN(CC1CCOC1)C1CC1` (stereo unspecified) reads -9.66%; that for `Cn1ccnc1COc1ccc(NC(=O)C2CCCO2)cc1` (stereo unspecified), -14.9%.
The same measure for `CN(Cc1cccs1)C(=O)c1ccc(N2CCOCC2)c(F)c1`: -5.56%; for `N#Cc1cccc(OCCN2CCCC2C(=O)Nc2nccs2)c1` (stereo unspecified): 2.94%.
The result for `CCNC(=O)NC(=O)CNC1(c2noc(C)n2)CCCC1` reads 20.6%; that for `Cc1nc(C)n(CC2CCCN2CC(=O)NCCc2cccs2)n1` (stereo unspecified), -0.749%.
Turning to `Cc1nc(N2CCN(C(=O)NCc3cscn3)CC2)sc1C`, the cytotoxicity at 10 µM is -11.3%.
Take `CC(C)(C)c1nnc(CN(Cc2cccs2)CC2CCCO2)o1` (stereo unspecified): the cytotoxicity at 10 µM was 15.8%.
The same measure for `Oc1ccc(N(CCc2ccccc2)CCn2cncn2)cc1`: 4.21%; for `O=C(NCCCn1ccnc1)Nc1ccn(CCc2ccccn2)n1`: -0.386%; for `CCc1nc(C2CCCN(c3nccc(C)n3)C2)no1` (stereo unspecified): -2.69%.
For the molecule `COCCCNS(=O)(=O)c1cc(Br)sc1C`, the cytotoxicity at 10 µM was -6.14%.
With `CN(C(=O)CN1CCCc2cc(F)cc(F)c21)c1ccccc1`, the cytotoxicity at 10 µM came out at 14.2%.
The same measure for `CN(Cc1ccc([S+](C)[O-])cc1)c1ccc(Br)cn1` (stereo unspecified): 11.8%; for `CC(C)N(Cc1ccc(C#N)cc1)C(=O)Nc1ccncc1`: 3.9%; for `COCCc1noc(CN(C)c2nccc(C)n2)n1`: 9.34%.
The same measure for `CN(Cc1cc2c(cc1OC(F)F)OCO2)Cc1nccn1C`: -1.21%; for `CS(=O)(=O)N1CCO[C@@H]2CN(C(=O)N3CCCC3)CC[C@@H]2C1`: -101%; for `Cc1ccc(CNCC2Cn3nncc3CO2)o1` (stereo unspecified): -113%.
Regarding `Cc1cc(C(=O)N2CCc3ncc(CN4CCCCC4)n3CC2)no1`, the cytotoxicity at 10 µM was -100%.
The result for `Cc1nc(CN2C(=O)CC[C@@H]3[C@H]2CCN3C(=O)C2CCOCC2)cs1` reads -81.3%; that for `CCOCC(=O)N1CC[C@@H]2O[C@@H](C)C[C@H]2C1`, -69.2%; that for `CCN(Cc1nccn1C)C(=O)c1ccc(NCc2ccc(C)o2)nc1`, 9.78%.
Take `O=C(CCC1CCN(C(=O)c2csnn2)CC1)NCc1cccc(Cl)c1`: the cytotoxicity at 10 µM was -4.55%.
Consider `CC(C)N1CCC(C(=O)N2CCN(c3cccc(C(=O)O)c3)CC2)CC1`, for which the cytotoxicity at 10 µM turned out to be 6.4%.
For the molecule `CC(NC(=O)C1CCN(C(=O)C2CC2)CC1)c1nncn1C(C)C` (stereo unspecified), the cytotoxicity at 10 µM is 1.33%.
Turning to `CCOCCn1nc(C)cc1C(=O)N1CC[C@](O)(CC)[C@H](O)C1`, the cytotoxicity at 10 µM is -3%.
The same measure for `CCn1ccnc1C1CCCN(c2nccc3ccccc23)C1` (stereo unspecified): -2.74%; for `Cc1c(C(C)NC2CSCCSC2)cnn1-c1ccc(F)cc1F` (stereo unspecified): -11.1%.
For `COc1ccc2c(C)c(C(=O)NCCCc3csc(N)n3)oc2c1`, the cytotoxicity at 10 µM turned out to be 2.58%.
The same measure for `Cc1nc(-c2cccc(N3CCC(N4CCCC(C#N)C4)CC3)c2)cs1` (stereo unspecified): 6.22%.
The same measure for `CCc1cc(N(C)CCc2noc(C)n2)nc(N2CCOCC2)n1`: 4.12%.
The result for `CC(C)CN(Cc1ccc(O)c(C(=O)O)c1)Cc1ccccn1` reads 8.5%; that for `CCC(OC)C(=O)NCc1cc2n(n1)CCCN(C1CCCCC1)C2` (stereo unspecified), 5.3%; that for `CSc1ccc(C(C(=O)O)N2CCC(C(=O)N3CCCC3)CC2)cc1` (stereo unspecified), -3.45%.
For `Cc1cccnc1NCCNc1cc(C(C)C)nc2ccnn12`, the cytotoxicity at 10 µM was -5.29%.
The result for `CCn1ccnc1C1CCN(Cc2c(F)cccc2F)CC1` reads -6.82%; that for `CCn1c(Cn2cncn2)nnc1C1CCN(CCN)CC1`, -0.111%.
For the molecule `CSc1ccc(CN(CCO)Cc2nccn2C)cc1`, the cytotoxicity at 10 µM is 4.98%.
The result for `CN(C)C[C@@H]1CN(C(=O)c2cc(-c3ccccc3)n[nH]2)C[C@@H]1CO` reads -19.9%; that for `CCC(C)N(Cc1sccc1C)C(=O)c1cc(N)ccn1` (stereo unspecified), 9.8%.
The result for `O=C1NCC2(CCCN(Cc3ccc(Cl)s3)C2)Oc2ccccc21` (stereo unspecified) reads 8.69%.
For the molecule `CO[C@@H]1CC[C@@H](N(C)C(=O)COc2ccc(F)cc2)[C@H]1O`, the cytotoxicity at 10 µM is 8.47%.
The result for `Cn1cnc2c1CCN(Cc1noc(-c3ccccc3)n1)C2` reads -1.96%.
The result for `O=C(O)c1cc(S(=O)(=O)Nc2cc(F)ccc2F)cc2c1OCCO2` reads -7.42%; that for `CS(=O)(=O)CCC(=O)Nc1cnn(-c2ccccc2Cl)c1`, -6.66%; that for `Cc1nn(CC(C)C)c(N(C)C)c1CNCc1cccnc1N(C)C`, -7.71%.
The same measure for `O=C(NS(=O)(=O)c1ccc2c(c1)OCCO2)c1ccc(Br)cc1F`: 0.553%; for `Cc1nc(CN2CCOC(CNc3cccnn3)C2)oc1C` (stereo unspecified): -7.94%.
As for `COC(=O)c1cccn1C1CCN(CC(=O)NC2CCCCC2)CC1`, the cytotoxicity at 10 µM was -8.21%.
The result for `Cc1ccc(C)c(CSc2nnc(C(N)Cc3ccccc3)o2)c1` (stereo unspecified) reads -0.431%.
Take `O=C(c1cccnc1N1CCN(CCO)CC1)N1CCCC1`: the cytotoxicity at 10 µM was -1.32%.
The same measure for `COCCNC(=O)[C@H]1CN(Cc2cccs2)C[C@H]2OCC[C@@H]12`: 4%; for `CCN(C)c1ncnc2c1CCN(S(=O)(=O)c1ccccc1)CC2`: -106%; for `c1cncc(O[C@@H]2CC[C@H]3[C@H]2OCCN3C2CCCC2)c1`: 1.76%.
The same measure for `CN(C)Cc1cnc2n1CCN(C(=O)NC1CCCC1)CC2`: -3.77%; for `CNC(=O)CN1CCOCC2(CN(CCC(F)(F)F)CCO2)C1` (stereo unspecified): 3.59%.
The same measure for `CC(C)OCCCN(Cc1ccncc1)Cc1cccc(F)c1`: -15.6%.
In the case of `CN(Cc1cn2c(n1)CN(Cc1nccs1)CC2)Cc1ccco1`, the cytotoxicity at 10 µM was -77.2%.
In the case of `OCCOCc1nnn2c1CN(c1ncccn1)CCC2`, the cytotoxicity at 10 µM is -10.5%.
The same measure for `CN(C)C(=O)N[C@H]1CN(C2CCOCC2)[C@@H]2CCCO[C@H]12`: -1.86%; for `c1ccc(NC[C@@H]2CCC[C@@H]3CN(Cc4cc[nH]n4)C[C@@H]32)nc1`: -111%; for `Cc1noc([C@H]2C[C@H]3OCC[C@H]3N(Cc3cccs3)C2)n1`: -96.3%.
The same measure for `COCCN1C[C@@H]2[C@@H](OC)CCN(Cc3ccncc3)[C@@H]2C1`: 5.16%.
The same measure for `CC(C)=CCN1C(=O)[C@@H]2CC[C@H]1CN(C(=O)CCc1n[nH]c(C)c1C)C2`: 5.54%.
As for `NC(=O)c1cccnc1N1C[C@H]2CC[C@@H](C1)N(Cc1ccccn1)C2=O`, the cytotoxicity at 10 µM was found to be 7.94%.
The result for `CC(C)=CCN1C[C@@H]2CC[C@H]1CN(S(=O)(=O)c1cccnc1)C2` reads 3.26%; that for `CC(C)NC(=O)N1C[C@@H]2C[C@H](C(=O)N3CCCC3)[C@H](C1)O2`, -101%; that for `CN(C)S(=O)(=O)N1C[C@@H]2C[C@H](C(=O)Nc3cccnc3)[C@H](C1)O2`, -71.7%.

Source of the values: ChEMBL document CHEMBL4513216, “Probing the Open Global Health Chemical Diversity Library for Multistage-Active Starting Points for Next-Generation Antimalarials” (ACS Infect Dis, 2020).
